Experiments:
[1] = tested on: Rattus norvegicus; assay: Drug recovery in female Sprague-Dawley rat at 10 mg/kg, po administered as single dose measured after 24 hrs by liquid scintillation counting analysis; assay type: ADME, organism-based; design: dose 10 mg/kg, route oral; details: in vivo
In short: (§1)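 Rats got a single i.v. bolus or oral gavage dose of [³⁵S]-prodrug at 5 ml/kg over a 24 h study. Radioactivity in blood, tissues, carcass, urine and feces measured by liquid scintillation counting. Total recovery given as % of administered dose at 24 h.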

[2] = Drug excretion in male Sprague-Dawley rat urine at 10 mg/kg, iv administered as bolus dose measured at 0 to 1 hr post-dose by liquid scintillation counting analysis; assay type: ADME, organism-based; design: dose 10 mg/kg, route intravenous; details: in vivo
In short: (§2)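 Single [³⁵S]-prodrug dose to rats, i.v. tail-vein bolus (PEG 400/saline vehicle) or oral gavage (citric acid buffer pH 2.5), 5 ml/kg. Urine and feces collected ~1, 4 and 24 h postdose. Radioactivity counted by liquid scintillation and expressed as % of administered dose. Mean and S.D. from nine rats per sex.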

[3] = Drug excretion in male Sprague-Dawley rat urine at 10 mg/kg, iv administered as bolus dose measured at 1 to 4 hrs post-dose by liquid scintillation counting analysis; assay type: ADME, organism-based; design: dose 10 mg/kg, route intravenous; details: in vivo; in short: as §2
[4] = Drug excretion in female Sprague-Dawley rat urine at 10 mg/kg, iv administered as bolus dose measured at 0 to 1 hr post-dose by liquid scintillation counting analysis; assay type: ADME, organism-based; design: dose 10 mg/kg, route intravenous; details: in vivo; in short: as §2
[5] = Drug excretion in female Sprague-Dawley rat urine at 10 mg/kg, iv administered as bolus dose measured at 1 to 4 hrs post-dose by liquid scintillation counting analysis; assay type: ADME, organism-based; design: dose 10 mg/kg, route intravenous; details: in vivo; in short: as §2
[6] = Drug excretion in female Sprague-Dawley rat urine at 10 mg/kg, iv administered as bolus dose measured at 4 to 24 hrs post-dose by liquid scintillation counting analysis; assay type: ADME, organism-based; design: dose 10 mg/kg, route intravenous; details: in vivo; in short: as §2
[7] = Drug excretion in male Sprague-Dawley rat urine at 10 mg/kg, po administered as single dose measured at 1 to 4 hrs post-dose by liquid scintillation counting analysis; assay type: ADME, organism-based; design: dose 10 mg/kg, route oral; details: in vivo; in short: as §2
[8] = Drug excretion in male Sprague-Dawley rat urine at 10 mg/kg, po administered as single dose measured at 4 to 24 hrs post-dose by liquid scintillation counting analysis; assay type: ADME, organism-based; design: dose 10 mg/kg, route oral; details: in vivo; in short: as §2
[9] = Drug excretion in male Sprague-Dawley rat urine at 10 mg/kg, po administered as single dose measured at 0 to 24 hrs post-dose by liquid scintillation counting analysis; assay type: ADME, organism-based; design: dose 10 mg/kg, route oral; details: in vivo; in short: as §2
[10] = Drug excretion in male Sprague-Dawley rat feces at 10 mg/kg, iv administered as bolus dose measured at 4 to 24 hrs post-dose by liquid scintillation counting analysis; assay type: ADME, organism-based; design: dose 10 mg/kg, route intravenous; details: in vivo; in short: as §2
[11] = tested on: Rattus norvegicus; assay: Cmax in male Sprague-Dawley rat at 10 mg/kg, iv administered as bolus dose by liquid scintillation counting analysis; assay type: ADME, organism-based; design: dose 10 mg/kg, route intravenous; details: in vivo
In short: (§3)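 Single dose of [³⁵S]-labelled prodrug to rats, i.v. tail-vein bolus in 25% PEG 400/75% saline or oral gavage in 0.05 M citric acid buffer pH 2.5, 5 ml/kg. Retro-orbital blood into EDTA at 1, 4 or 24 h; plasma by centrifugation. Radioactivity by liquid scintillation counting as µg-Eq/ml. Noncompartmental sparse-sampling analysis gives Cmax and AUC; nine rats per sex.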

[12] = Drug excretion in male Sprague-Dawley rat feces at 10 mg/kg, po administered as single dose measured at 0 to 24 hrs post-dose by liquid scintillation counting analysis; assay type: ADME, organism-based; design: dose 10 mg/kg, route oral; details: in vivo; in short: as §2
[13] = Drug excretion in female Sprague-Dawley rat feces at 10 mg/kg, po administered as single dose measured at 0 to 1 hr post-dose by liquid scintillation counting analysis; assay type: ADME, organism-based; design: dose 10 mg/kg, route oral; details: in vivo; in short: as §2
[14] = Drug excretion in female Sprague-Dawley rat feces at 10 mg/kg, po administered as single dose measured at 1 to 4 hrs post-dose by liquid scintillation counting analysis; assay type: ADME, organism-based; design: dose 10 mg/kg, route oral; details: in vivo; in short: as §2
[15] = tested on: Rattus norvegicus; assay: Tmax in female Sprague-Dawley rat at 10 mg/kg, po administered as single dose by liquid scintillation counting analysis; assay type: ADME, organism-based; design: dose 10 mg/kg, route oral; details: in vivo
In short: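 Radioactivity in plasma from rats given a single [35S]-labelled dose, iv (tail vein, 25% PEG 400/75% saline) or oral gavage (0.05 M citric acid, pH 2.5), sampled at 1, 4 and 24 h, measured by liquid scintillation as µg-Eq/ml. Elimination t1/2 and Tmax were derived by noncompartmental analysis with sparse sampling, from nine male and nine female rats.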

[16] = Drug excretion in female Sprague-Dawley rat feces at 10 mg/kg, po administered as single dose measured at 0 to 24 hrs post-dose by liquid scintillation counting analysis; assay type: ADME, organism-based; design: dose 10 mg/kg, route oral; details: in vivo; in short: as §2
[17] = tested on: Liver; assay: Drug uptake in Sprague-Dawley rat liver at 10 mg/kg, iv administered as bolus dose measured at 1 to 24 hrs post-dose by liquid scintillation counting analysis; assay type: ADME, organism-based; design: dose 10 mg/kg, route intravenous; details: in vivo
In short: (§4)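 [35S]-labelled prodrug given once to rats, iv bolus via tail vein (25% PEG 400/75% saline) or oral gavage (0.05 M citric acid buffer, pH 2.5), 5 ml/kg. Rats euthanised at 1, 4 or 24 h. Liver, lung, kidney, heart, brain, spleen, tail and retro-orbital plasma were collected. Samples were homogenised and solubilised, and radioactivity was counted by liquid scintillation. Values are µg-equivalent/ml or g and % of dose.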

[18] = tested on: Plasma; assay: Drug uptake in Sprague-Dawley rat plasma at 10 mg/kg, po administered as single dose measured at 4 hrs post-dose by liquid scintillation counting analysis; assay type: ADME, organism-based; design: dose 10 mg/kg, route oral; details: in vivo; in short: as §4
[19] = tested on: Nucleic Acid; assay: Ratio of drug level in liver to plasma in female Sprague-Dawley rat at 10 mg/kg, iv administered as bolus dose measured after 1 hr by liquid scintillation counting analysis; assay type: ADME, organism-based; design: dose 10 mg/kg, route intravenous; details: other tissue
In short: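 Rats received a single iv bolus of the [35S]-labelled prodrug via tail vein in 25% PEG 400/75% saline, 5 ml/kg. Liver (solubilised homogenate) and plasma (EDTA blood, retro-orbital, just before necropsy) were taken at 1, 4 and 24 h and counted by liquid scintillation. The liver/plasma concentration ratio is the mean at each time point, from nine male and nine female rats.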

[20] = tested on: Rattus norvegicus; assay: Drug recovery in male Sprague-Dawley rat at 10 mg/kg, iv administered as bolus dose measured after 24 hrs by liquid scintillation counting analysis; assay type: ADME, organism-based; design: dose 10 mg/kg, route intravenous; details: in vivo; in short: as §1
[21] = tested on: Heart; assay: Drug uptake in Sprague-Dawley rat heart at 10 mg/kg, iv administered as bolus dose measured at 1 to 24 hrs post-dose by liquid scintillation counting analysis; assay type: ADME, organism-based; design: dose 10 mg/kg, route intravenous; details: in vivo
In short: (§5)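 Single i.v. tail-vein bolus or oral gavage of [³⁵S]-prodrug to rats, 5 ml/kg. Euthanised by i.p. pentobarbital overdose at 1, 4 or 24 h. Retro-orbital blood collected; liver, lung, kidney, heart, brain and spleen frozen. Tissues homogenised, solubilised and counted by liquid scintillation. Radioactivity given as µg-Eq/g and % of dose.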

[22] = tested on: Rattus norvegicus; assay: AUC in female Sprague-Dawley rat at 10 mg/kg, po administered as single dose by liquid scintillation counting analysis; assay type: ADME, organism-based, Plasma; design: dose 10 mg/kg, route oral; details: in vivo; in short: as §3
[23] = tested on: Brain; assay: Drug uptake in Sprague-Dawley rat brain at 10 mg/kg, po administered as single dose measured at 1 to 24 hrs post-dose by liquid scintillation counting analysis; assay type: ADME, organism-based; design: dose 10 mg/kg, route oral; details: in vivo; in short: as §5
[24] = tested on: Spleen; assay: Drug uptake in Sprague-Dawley rat spleen at 10 mg/kg, po administered as single dose measured at 1 to 24 hrs post-dose by liquid scintillation counting analysis; assay type: ADME, organism-based; design: dose 10 mg/kg, route oral; details: in vivo; in short: as §4
[25] = tested on: Heart; assay: Drug uptake in Sprague-Dawley rat heart at 10 mg/kg, po administered as single dose measured at 1 to 24 hrs post-dose by liquid scintillation counting analysis; assay type: ADME, organism-based; design: dose 10 mg/kg, route oral; details: in vivo; in short: as §5
[26] = tested on: Rattus norvegicus; assay: Cmax in male Sprague-Dawley rat at 10 mg/kg, po administered as single dose by liquid scintillation counting analysis; assay type: ADME, organism-based; design: dose 10 mg/kg, route oral; details: in vivo; in short: as §3

SMILES: CO[C@@H]1[C@H](OP(=O)(OC[C@H]2O[C@@H](n3cnc4c(N)ncnc43)C[C@@H]2O)[35S]COC(=O)OC(C)C)[C@@H](CO)O[C@H]1n1ccc(=O)[nH]c1=O (stereo partly specified)
- Drug recovery [1]: 80.4%
- Drug excretion [2]: 22.83%
- Drug excretion [3]: 11.33%
- Drug excretion [4]: 15.81%
- Drug excretion [5]: 6.34%
- Drug excretion [6]: 36.79%
- Drug excretion [7]: 0.86%
- Drug excretion [8]: 33.73%
- Drug excretion [9]: 34.59%
- Drug excretion [10]: 16.9%
- Cmax [11]: 6.51 ugequiv/ml
- Drug excretion [12]: 35.71%
- Drug excretion [13]: 0.02%
- Drug excretion [14]: 0.08%
- Tmax [15]: 4 h
- Drug excretion [16]: 2.72%
- Drug uptake [17]: Active
- Drug uptake [18]: Active
- Ratio [19]: 3.89
- Drug recovery [20]: 83.7%
- Drug uptake [21]: <= 0.5%
- AUC [22]: 27.37 ugequiv.h/ml
- Drug uptake [23]: <= 0.5%
- Drug uptake [24]: <= 0.5%
- Drug uptake [25]: <= 0.5%
- Cmax [26]: 2.53 ugequiv/ml

— ChEMBL document CHEMBL3526154, “Metabolism, pharmacokinetics, tissue distribution, and stability studies of the prodrug analog of an anti-hepatitis B virus dinucleoside phosphorothioate” (Drug Metab Dispos, 2012)
